What was measured:
HepG2/C3A liver cells = test: Tissue chip liver compartment: viability of HepG2/C3A cells in collagen; assay type: cell-based, human; conditions: for IC50: Homo sapiens, HepG2/C3A, read-out: IC50 HepG2/C3A; for AUC HepG2/C3A: area under the dose-response curve, tissue chip, liver compartment
Summary of the method: (§1)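 Tumour compartment: MDA-MB-231 spheroids (10 × 10^3 cells, formed 4 days before seeding) in 3.5 mg mL−1 collagen. Liver (HepG2/C3A) and stroma (HS-5) compartments: 15 × 10^3 single cells in the same collagen. Medium 1:1 EMEM:DMEM under rocker-driven gravity flow. Test compound medium from day 1, replenished every 2 days, 5 days total. Four concentrations including control, 2–4 replicates; single-dose runs at 50 μM. PrestoBlue 15% v/v, 1 h, ex 560/em 590 nm; AUC computed.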

[1] = test system: MDA-MB-231 breast cancer cells; assay type: cell-based, human; conditions: for IC50: Homo sapiens, MDA-MB-231, read-out: IC50 MDA-MB-231; for AUC MDA-MB-231: area under the dose-response curve, tissue chip, tumor compartment
Summary of the method: as §1

[2] = test system: HS-5 bone marrow stromal cells; test: Tissue chip bone marrow stroma compartment: viability of HS-5 cells in collagen; assay type: cell-based, human; design: AUC HS-5: unit not given beside the values; conditions: for IC50: Homo sapiens, HS5, read-out: IC50 HS-5; for AUC HS-5: area under the dose-response curve, tissue chip, bone marrow stroma compartment
Summary of the method: as §1

[3] = Tissue chip liver compartment: viability of HepG2/C3A cells in collagen; assay type: cell-based, human; conditions: human
Summary of the method: as §1

[4] = Tissue chip bone marrow stroma compartment: viability of HS-5 cells in collagen; assay type: cell-based, human; design: AUC HS-5: unit not given beside the values; conditions: human
Summary of the method: as §1

[5] = test system: MDA-MB-231, HepG2/C3A and HS-5 cells; test: Tissue chip dose response, summary across all three compartments; assay type: cell-based; conditions: Homo sapiens, read-out: IC50 values across all compartments
Summary of the method: as §1

Row | Structure (SMILES) | IC50 (HepG2/C3A liver cells) [nM] | AUC HepG2/C3A (HepG2/C3A liver cells) | IC50 [1] [nM] | AUC MDA-MB-231 [1] | IC50 [2] [nM] | AUC HS-5 [2] | viability at 5 days, 50 μM [3] [%] | viability at 5 days, 50 μM [4] [%] | IC50 [5] [nM]
1 | COc1cccc2c1C(=O)c1c(O)c3c(c(O)c1C2=O)C[C@@](O)(C(=O)CO)C[C@@H]3O[C@H]1C[C@H](N)[C@H](O)[C@H](C)O1 [Doxorubicin, doxorubicin] | 231 | 0.72 | 5.5 | 0.47 | 4.6 | 0.45 |  |  | 
2 | CC(=O)Nc1cccc(-n2c(=O)n(C3CC3)c(=O)c3c(Nc4ccc(I)cc4F)n(C)c(=O)c(C)c32)c1 [Trametinib, trametinib] | 12.2 | 0.75 | 0.06 | 0.63 | > 1000 | 0.98 |  |  | 
3 | O=c1[nH]cc(F)c(=O)[nH]1 [5-FU, 5-fluorouracil] |  |  |  |  |  |  | 20 | 24 | 1000 to 10000
